Data: ChEMBL document CHEMBL1649438, “Activities of ceftobiprole and other cephalosporins against extracellular and intracellular (THP-1 macrophages and keratinocytes) forms of methicillin-susceptible and methicillin-resistant Staphylococcus aureus” (Antimicrob Agents Chemother, 2009)
In brackets after ≈: the same amount, converted by molar mass.

Tests used:
Staphylococcus aureus [1] = assay: Bacteriostatic activity against methicillin-susceptible Staphylococcus aureus ATCC 11632 infected in human THP-1 cells assessed as change in bacterial count after 24 hrs at pH 7.4; type: functional
Outline: (§1)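 Human THP-1 macrophage-like cells were infected with S. aureus to a postphagocytosis inoculum of 1.5 × 10^6 to 3.0 × 10^6 CFU/mg cell protein. Cells were then exposed 24 h to increasing extracellular antibiotic concentrations. Response was the log10 CFU change per mg protein from the postphagocytosis inoculum, n = 3. A Hill function was fitted on log-transformed axes. E0 and Emax were extrapolated to infinitely low and high concentrations. Cs was read by graphical interpolation. Concentrations were expressed as multiples of the broth MIC at pH 5.5 or pH 7.4.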

Staphylococcus aureus [2] = assay: Antimicrobial activity against hospital-acquired methicillin-resistant Staphylococcus aureus ATCC 33591 infected in human THP-1 cells assessed as change in bacterial count after 24 hrs at pH 5.5; type: functional, organism-based; details: ATCC 33591, THP-1, 24 h
Outline: (§2)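 THP-1 macrophages infected as described previously, with a postphagocytosis inoculum of 1.5 × 10⁶ to 3.0 × 10⁶ CFU/mg cell protein. Cells were exposed 24 h to increasing extracellular antibiotic concentrations. Response is the change in log10 CFU/mg protein from the inoculum (n = 3), fitted to a Hill function. E0 and Emax were extrapolated to infinitely low and high concentrations. EC50 and static concentration (graphical interpolation) are expressed as multiples of the broth MIC at pH 5.5 or 7.4.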

Staphylococcus aureus [3] = assay: Antimicrobial activity against Panton-valentine leucocidin-positive community-acquired methicillin-resistant Staphylococcus aureus isolate MEH2225605 infected in human THP-1 cells assessed as bacterial count per mg of cell protein at high extracellular compound concentration after 24 hrs; type: functional
Outline: (§3)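 THP-1 human macrophages infected with S. aureus (postphagocytosis inoculum 1.5 × 10^6 to 3.0 × 10^6 CFU/mg cell protein), then incubated 24 h with increasing extracellular antibiotic concentrations. Change in log10 CFU/mg cell protein from the postphagocytosis inoculum, n = 3. Hill function fitted on log-transformed data. Low-concentration value (E0) and high-concentration value (Emax) are extrapolated. Where a pH is given, concentrations are expressed as multiples of the broth MIC at that pH.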

Staphylococcus aureus [4] = assay: Bacteriostatic activity against methicillin-susceptible Staphylococcus aureus NRS52 infected in human THP-1 cells assessed as change in bacterial count after 24 hrs at pH 7.4; type: functional; outline: as §1
Staphylococcus aureus [5] = assay: Antimicrobial activity against methicillin-susceptible Staphylococcus aureus ATCC 11632 infected in human THP-1 cells assessed as bacterial count per mg of cell protein at high extracellular compound concentration after 24 hrs at pH 7.4; type: functional; outline: as §1
Staphylococcus aureus [6] = assay: Bacteriostatic activity against Panton-valentine leucocidin-positive community-acquired methicillin-resistant Staphylococcus aureus STA 44 infected in human THP-1 cells assessed as change in bacterial count after 24 hrs at pH 5.5; type: functional; outline: as §2
Staphylococcus aureus [7] = assay: Antimicrobial activity against methicillin-susceptible Staphylococcus aureus […] infected in human THP-1 cells assessed as change in bacterial count after 24 hrs at pH 7.4; type: functional, organism-based; details: THP-1, 24 h; outline: as §2
Staphylococcus aureus [8] = assay: Antimicrobial activity against hospital-acquired vancomycin-resistant Staphylococcus aureus VRS1 infected in human THP-1 cells assessed as change in bacterial count after 24 hrs at pH 5.5; type: functional, cell-based; details: VRS1, THP-1, 24 h; outline: as §2
Staphylococcus aureus [9] = assay: Antimicrobial activity against methicillin-susceptible Staphylococcus aureus ATCC 25923 infected in human keratinocytes assessed as bacterial count per mg of cell protein at high extracellular compound concentration after 24 hrs; type: functional
Outline: (§4)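 Primary human skin keratinocytes were grown in defined keratinocyte serum-free medium and infected with S. aureus to 1.5 × 10^6 to 3.0 × 10^6 CFU/mg cell protein. Cells were exposed 24 h to increasing extracellular concentrations. Response was the log10 CFU change from the postphagocytosis inoculum, fitted by a Hill equation with slope 1. Cs is the concentration giving CFU equal to the original inoculum, found by graphical interpolation.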

Staphylococcus aureus [10] = assay: Antimicrobial activity against hospital-acquired vancomycin-intermediate Staphylococcus aureus NRS18 infected in human THP-1 cells assessed as change in bacterial count after 24 hrs at pH 5.5; type: functional, organism-based; details: NRS18, THP-1, 24 h; outline: as §2
Staphylococcus aureus [11] = assay: Antimicrobial activity against Panton-valentine leucocidin-positive community-acquired methicillin-resistant Staphylococcus aureus STA 228 infected in human THP-1 cells assessed as bacterial count per mg of cell protein at low extracellular compound concentration after 24 hrs; type: functional; outline: as §3
Staphylococcus aureus [12] = assay: Antimicrobial activity against methicillin-resistant Staphylococcus aureus ATCC 33591 infected in human keratinocytes assessed as bacterial count per mg of cell protein at low extracellular compound concentration after 24 hrs; type: functional
Outline: (§5)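 Primary human skin keratinocytes were grown in defined keratinocyte serum-free medium, infected with a postphagocytosis inoculum of 1.5 × 10⁶ to 3.0 × 10⁶ CFU/mg cell protein, then exposed 24 h to increasing extracellular antibiotic concentrations. Change in log10 CFU/mg protein from the inoculum was fitted to a Hill equation with slope 1. E0 and Emax were extrapolated to infinitely low and high concentrations, in total drug mg/liter.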

Staphylococcus aureus [13] = assay: Antimicrobial activity against Panton-valentine leucocidin-positive community-acquired methicillin-resistant Staphylococcus aureus N4090440 infected in human THP-1 cells assessed as bacterial count per mg of cell protein at high extracellular compound concentration after 24 hrs; type: functional; outline: as §3
Staphylococcus aureus [14] = assay: Antimicrobial activity against hospital-acquired methicillin-resistant Staphylococcus aureus […] infected in human THP-1 cells assessed as change in bacterial count after 24 hrs at pH 5.5; type: functional, organism-based; details: THP-1, 24 h; outline: as §2
Staphylococcus aureus [15] = assay: Bacteriostatic activity against methicillin-susceptible Staphylococcus aureus […] infected in human THP-1 cells assessed as change in bacterial count after 24 hrs at pH 7.4; type: functional; outline: as §1
Staphylococcus aureus [16] = assay: Antimicrobial activity against methicillin-susceptible Staphylococcus aureus ATCC 11632 infected in human THP-1 cells assessed as bacterial count per mg of cell protein at high extracellular compound concentration after 24 hrs; type: functional; outline: as §2
Staphylococcus aureus [17] = assay: Antimicrobial activity against Panton-valentine leucocidin-positive community-acquired methicillin-resistant Staphylococcus aureus isolate MEH2225605 infected in human THP-1 cells assessed as change in bacterial count after 24 hrs; type: functional, organism-based; details: isolate MEH2225605, THP-1, 24 h; outline: as §3
Staphylococcus aureus [18] = assay: Antimicrobial activity against Panton-valentine leucocidin-positive community-acquired methicillin-resistant Staphylococcus aureus STA 44 infected in human THP-1 cells assessed as change in bacterial count after 24 hrs; type: functional, organism-based; details: STA 44, THP-1, 24 h; outline: as §3
Staphylococcus aureus [19] = assay: Antimicrobial activity against hospital-acquired vancomycin-intermediate Staphylococcus aureus NRS126 infected in human THP-1 cells assessed as change in bacterial count after 24 hrs at pH 7.4; type: functional, organism-based; details: NRS126, THP-1, 24 h; outline: as §2
Staphylococcus aureus [20] = assay: Antimicrobial activity against hospital-acquired methicillin-resistant Staphylococcus aureus ATCC 33592 infected in human THP-1 cells assessed as change in bacterial count after 24 hrs; type: functional, organism-based; details: ATCC 33592, THP-1, 24 h; outline: as §2
Staphylococcus aureus [21] = assay: Antimicrobial activity against methicillin-resistant Staphylococcus aureus ATCC 33591 infected in human keratinocytes assessed as change in bacterial count after 24 hrs; type: functional, organism-based; details: ATCC 33591, 24 h; outline: as §5
Staphylococcus aureus [22] = assay: Bacteriostatic activity against methicillin-susceptible Staphylococcus aureus ATCC 25923 infected in human keratinocytes assessed as change in bacterial count after 24 hrs; type: functional; outline: as §4

Nc1nc(/C(=N/O)C(=O)N[C@@H]2C(=O)N3C(C(=O)O)=C(/C=C4\CCN([C@@H]5CCNC5)C4=O)CS[C@H]23)ns1 [CEFTOBIPROLE]
Activity (Staphylococcus aureus [1]): 0.6 × MIC | EC50 (Staphylococcus aureus [2]): 0.77 × MIC | log10cfu (Staphylococcus aureus [3]): -0.97 | Activity (Staphylococcus aureus [4]): 0.6 ×MIC | log10cfu (Staphylococcus aureus [5]): -1.04 | Activity (Staphylococcus aureus [6]): 1.45 × MIC | EC50 (Staphylococcus aureus [7]): 0.2 × MIC | EC50 (Staphylococcus aureus [8]): 0.77 × MIC | log10cfu (Staphylococcus aureus [9]): -0.94 | EC50 (Staphylococcus aureus [10]): 0.77 ×MIC | log10cfu (Staphylococcus aureus [11]): 2.87 | log10cfu (Staphylococcus aureus [12]): 2.04 | log10cfu (Staphylococcus aureus [13]): -1.05 | EC50 (Staphylococcus aureus [14]): 0.77 ×MIC | Activity (Staphylococcus aureus [15]): 0.6 × MIC | log10cfu (Staphylococcus aureus [16]): -0.95 | EC50 (Staphylococcus aureus [17]): 0.82 µg/mL (≈ 1.53 µM) | EC50 (Staphylococcus aureus [18]): 0.94 µg/mL (≈ 1.76 µM) | EC50 (Staphylococcus aureus [19]): 0.28 ×MIC | EC50 (Staphylococcus aureus [20]): 1.23 µg/mL (≈ 2.3 µM) | EC50 (Staphylococcus aureus [21]): 1.08 µg/mL (≈ 2.02 µM) | Activity (Staphylococcus aureus [22]): 0.91 mg/L
